A short description of data set [1]: melting temperature; fluorescence melt of hairpins on a sequencing array, two-state fit, raised by 9.35 °C to match UV melts. The following applies: sodium 0.088 M. A digest of the protocol:
(§1)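 Bootstrapped two-state fits yielded melting temperature and folding enthalpy for library hairpins. Cy3 fluorescence, with annealed Cy3 and quencher oligos, was imaged on a sequenced MiSeq flow cell in 50 mM Na-HEPES pH 8.0, 25 mM NaCl in 2.5 °C steps up to 60 °C, and normalised to pre-quench Cy3 and to control constructs. Four replicates were combined by inverse variance, and fitted temperatures were raised by 9.35 °C to match UV melts.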

A short description of data set [2]: folding enthalpy; higher = less favourable; fluorescence melt of hairpins on a sequencing array, two-state fit. Conditions: sodium 0.088 M. The essentials:
as §1

Take GCTAGCGAAAGCTAAGC ((((((....))).))): the Tm in data set [1] came out at 54.6 °C. Further, the folding enthalpy in data set [2] was -22.4 kcal/mol.

For GCTCAACGAAAGTTCAGC (((.(((....))).))), the Tm in data set [1] came to 37.6 °C. In data set [2], the folding enthalpy is -23.6 kcal/mol.

With GCTAACCGAAAGGTGAGC (((.(((....))).))), the Tm in data set [1] was found to be 59.7 °C. The folding enthalpy in data set [2] was -32.1 kcal/mol.

Take GCCAACGGAAACGTCAGC ((..(((....)))..)): in data set [1], the Tm stood at 28.3 °C. Moreover, the folding enthalpy in data set [2] is -12.1 kcal/mol.

As for GATCTACGAATAGATC ((((((....)))))), the Tm in data set [1] is 36.4 °C. For the same sequence, the folding enthalpy in data set [2] is -24 kcal/mol.

With GTGCCAGGAAACTGGCGC (.(((((....))))).), the Tm in data set [1] was determined as 62 °C. For the same sequence, in data set [2], the folding enthalpy is -22.8 kcal/mol.

For the sequence GCGGGGCGAAAGCCGGGC ((..(((....)))..)), in data set [1], the Tm was found to be 56 °C. The folding enthalpy in data set [2] is -14.8 kcal/mol.

Consider GGAAGCGAAAGCTCGTCC ((((((....)))..))), for which, in data set [1], the Tm came to 29.5 °C. Also, in data set [2], the folding enthalpy is -11.6 kcal/mol.

For the sequence GCGTAAAAACGC ((((....)))), the Tm in data set [1] came out at 46.4 °C. Besides, the folding enthalpy in data set [2] was -19.9 kcal/mol.

On to GCCAGCGAAAGCTCAGGC ((((((....)))..))), for which the Tm in data set [1] is 49.9 °C. For the same sequence, the folding enthalpy in data set [2] was -30.4 kcal/mol.

For the sequence GTGGTGGGAAACTACCGC (.(((.(....).))).), in data set [1], the Tm stood at 42.7 °C. In addition, in data set [2], the folding enthalpy was -28.4 kcal/mol.

Take GCCACCGAAAGGTTTGGC ((((((....)))..))): the Tm in data set [1] worked out at 48.7 °C. Also, the folding enthalpy in data set [2] was -26.6 kcal/mol.

As to GATCTTTTGGAAGATC ((((((....)))))), the Tm in data set [1] stood at 44.3 °C. For the same sequence, the folding enthalpy in data set [2] is -34.1 kcal/mol.

For GTGGAGGGAAACCTTCAC (((.(((....))).))), the Tm in data set [1] turned out to be 47.3 °C. Moreover, the folding enthalpy in data set [2] is -31.9 kcal/mol.

GTAACGGGAAACCGTTAC (((((((....))))))): in data set [1], the Tm worked out at 60.5 °C. Also, the folding enthalpy in data set [2] was -49.6 kcal/mol.

Regarding GCGTTCTCACGC ((((....)))), in data set [1], the Tm came out at 50.6 °C. The folding enthalpy in data set [2] is -25.9 kcal/mol.

GCTTACGGAAACATAAGC (((((.(....).))))): the Tm in data set [1] came to 35.1 °C. In addition, the folding enthalpy in data set [2] was -21.6 kcal/mol.

GGTTACGAAAGTAGAACC ((((((....)))..))): the Tm in data set [1] turned out to be 37.8 °C. Also, the folding enthalpy in data set [2] is -18.2 kcal/mol.

In the case of GATCTACTCGTAGATC ((((((....)))))), in data set [1], the Tm is 53.8 °C. In addition, in data set [2], the folding enthalpy is -50.1 kcal/mol.

In the case of GACGAGCGAAAGCTAGTC (((.(((....))).))), in data set [1], the Tm is 56.8 °C. The folding enthalpy in data set [2] was -31 kcal/mol.

With GCGATCCGAAAGGAACGC (((.(((....))).))), the Tm in data set [1] was found to be 66.8 °C. Besides, in data set [2], the folding enthalpy is -40 kcal/mol.

For the sequence GCCACGGGAAACCGCGAC (.(.(((....))).).), the Tm in data set [1] turned out to be 29.1 °C. For the same sequence, in data set [2], the folding enthalpy is -12.1 kcal/mol.

As for GTGTCTGGAAACGGACAC (((((.(....).))))), the Tm in data set [1] was found to be 54 °C. Besides, the folding enthalpy in data set [2] was -41.3 kcal/mol.

For the sequence GTTTAAGGAAACCTAAAC (((((.(....).))))), the Tm in data set [1] was 24.8 °C. Further, the folding enthalpy in data set [2] is -9.26 kcal/mol.

Consider GACTTGGCGAAAGCCGTC (((..(((....)))))), for which the Tm in data set [1] came out at 48.4 °C. Besides, in data set [2], the folding enthalpy is -7.4 kcal/mol.

Take GATCAAAATTTTGATC ((((((....)))))): the Tm in data set [1] stood at 48.3 °C. Also, in data set [2], the folding enthalpy is -40.1 kcal/mol.

Regarding GATCCAACTGTGGATC ((((((....)))))), the Tm in data set [1] turned out to be 49.1 °C. The folding enthalpy in data set [2] was -32.6 kcal/mol.

In the case of GACCATGCGAAAGCAGTC (((..(((....)))))), the Tm in data set [1] amounted to 30.2 °C. In addition, in data set [2], the folding enthalpy is -10.6 kcal/mol.

As for GAGGTGCGAAAGCACTC (((.(((....)))))), the Tm in data set [1] was 48.3 °C. The folding enthalpy in data set [2] was -10 kcal/mol.

Turning to GGATGGGGAAACCTGTCC (((..((....))..))), the Tm in data set [1] was 41 °C. For the same sequence, the folding enthalpy in data set [2] was -29.3 kcal/mol.

Take GCTTAGCGAAAGCGGAGC (((..((....))..))): in data set [1], the Tm came out at 58.7 °C. The folding enthalpy in data set [2] is -16.8 kcal/mol.

With GATAGCGAAAGCTCTATC ((((((....)))..))), the Tm in data set [1] was determined as 26.4 °C. The folding enthalpy in data set [2] was -11.1 kcal/mol.

For the sequence GAATCGAAAGATTC (((((....))))), the Tm in data set [1] was found to be 50.9 °C. In addition, the folding enthalpy in data set [2] is -27.4 kcal/mol.

In the case of GACACAGGAAACTATGTC ((((.((....)).)))), the Tm in data set [1] came to 29.9 °C. In addition, in data set [2], the folding enthalpy was -24.5 kcal/mol.

Take GCTGTTGCGAAAGCAAGC (((..(((....)))))): the Tm in data set [1] worked out at 47.3 °C. In addition, in data set [2], the folding enthalpy is -12.6 kcal/mol.

For GATCCACTACTGGATC ((((((....)))))), the Tm in data set [1] came to 49.7 °C. In data set [2], the folding enthalpy was -35.5 kcal/mol.

Turning to GGTTGCGAAAGCATGACC ((((((....)))..))), the Tm in data set [1] stood at 40.2 °C. For the same sequence, the folding enthalpy in data set [2] is -15.7 kcal/mol.

The values are drawn from the array DNA melting data of Ke et al. (doi:10.1101/2024.01.08.574731).
